Reference: ChEMBL document CHEMBL3421570, “Combinatorial Libraries As a Tool for the Discovery of Novel, Broad-Spectrum Antibacterial Agents Targeting the ESKAPE Pathogens” (J Med Chem, 2015)
Values after ≈ are worked out from the molar mass of the structure shown. Active and inactive are the calls of the source. The calls are words filed in the database; no cut-off is given here.

Experiments:
Pseudomonas aeruginosa [1] = assay: Antimicrobial activity against Pseudomonas aeruginosa assessed as inhibition of microbial growth at 100 uM after 24 hrs; assay type: functional, organism-based
Outline: (§1)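 Broth microdilution single-concentration read: overnight cultures diluted 1:1000, compound in DMF (≤2.0%) added, 37°C for 24 h, growth inhibition scored visually by lack of turbidity; triplicate. Gram-positives grown in TSB, Gram-negatives in LB.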

[2] = Selectivity index, ratio of IC50 for human A549 cells to MIC for Enterobacter cloacae
[3] = Selectivity index, ratio of IC50 for human A549 cells to MIC for Staphylococcus aureus
[4] = Cytotoxicity against human A549 cells assessed as cell viability recovery up to 100 uM after 48 hrs by MTT assay; assay type: cell-based; conditions: read-out: Activity
Outline: (§2)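 A549 cells grown in F-12K with L-glutamine, 10% FBS, 1% penicillin-streptomycin, seeded at 1.0 × 10^5 ml−1, allowed to adhere 24 h (37°C, 5% CO2), then exposed to compound in 45% w/v (2-hydroxypropyl)-β-cyclodextrin vehicle for 48 h. MTT 4 h, formazan solubilized in DMSO, absorbance 540 nm. Percent recovery versus vehicle-only; IC50 derived; at least three independent experiments.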

Enterococcus faecium [5] = assay: Antimicrobial activity against Enterococcus faecium assessed as inhibition of microbial growth after 24 hrs; assay type: functional
Outline: (§3)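 Broth microdilution against multidrug-resistant clinical ESKAPE isolates. Overnight cultures (TSB for Gram-positives, LB for Gram-negatives) diluted 1:1000 in fresh medium, compound in DMF (≤2.0% DMF) added at decreasing concentrations, 37°C.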

[6] = Selectivity index, ratio of IC50 for human A549 cells to MIC for Acinetobacter baumannii
Klebsiella pneumoniae [7] = assay: Antimicrobial activity against Klebsiella pneumoniae assessed as inhibition of microbial growth at 45 uM after 24 hrs; assay type: functional, organism-based; outline: as §1
Pseudomonas aeruginosa [8] = assay: Antibiofilm activity against Pseudomonas aeruginosa incubated for 24 hrs followed by biofilm resuspension in PBS and measured after 24 hrs; assay type: functional
Outline: (§4)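 Biofilms grown 24 h in 96-well plates from overnight cultures standardized to OD600 0.5 in fresh medium (human serum only for S. aureus; TSB for Gram-positives, LB for Gram-negatives). Medium then replaced with fresh medium containing a concentration range above and below MIC, 37°C overnight. After 24 h biofilm resuspended in PBS, serially diluted, plated in duplicate, CFU counted after 24 h at 37°C. Activity relative to untreated; three technical replicates; MBEC50 reported.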

Klebsiella pneumoniae [9] = assay: Antibiofilm activity against Klebsiella pneumoniae incubated for 24 hrs followed by biofilm resuspension in PBS and measured after 24 hrs; assay type: functional; outline: as §4
Enterobacter cloacae [10] = assay: Bactericidal activity against Enterobacter cloacae after 24 hrs; assay type: functional
Enterococcus faecium [11] = assay: Induction of spontaneous mutation in Enterococcus faecium at 2 to 10 MIC; assay type: functional, organism-based
Staphylococcus aureus [12] = assay: Antimicrobial activity against Staphylococcus aureus assessed as inhibition of microbial growth at 45 uM after 24 hrs; assay type: functional, organism-based; outline: as §1
Enterococcus faecium [13] = assay: Antibiofilm activity against Enterococcus faecium incubated for 24 hrs followed by biofilm resuspension in PBS and measured after 24 hrs; assay type: functional; outline: as §4
Klebsiella pneumoniae [14] = assay: Induction of spontaneous mutation in Klebsiella pneumoniae at 2 to 10 MIC; assay type: functional, organism-based
Staphylococcus aureus [15] = assay: Antimicrobial activity against Staphylococcus aureus USA300 strain FPR3757 infected in mouse model of lethal peritonitis assessed as mouse survival at 2 uM, im dosed 1 hr post infection and measured after 5 days post infection; assay type: functional, organism-based
Outline: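 Mice, six per group, infected i.p. with 1 × 10^8 CFU ml−1 S. aureus USA300 FPR3757 in PBS with 5% mucin. Compound given i.m. at 2 μM 1 h later; vehicle 45% w/v (2-hydroxypropyl)-β-cyclodextrin in water i.v.; vancomycin i.v. as control. Monitored twice daily for 5 days, pre-moribund animals euthanized. Survival compared by log-rank test.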

Staphylococcus aureus [16] = assay: Antimicrobial activity against Staphylococcus aureus assessed as inhibition of microbial growth after 24 hrs; assay type: functional; outline: as §3
Staphylococcus aureus [17] = assay: Effect on bacterial density of methicillin-resistant Staphylococcus aureus at MIC measured over 2 hrs period by time kill assay; assay type: functional, organism-based
Acinetobacter baumannii [18] = assay: Induction of spontaneous mutation in Acinetobacter baumannii at 2 to 10 MIC; assay type: functional, organism-based
Enterococcus faecium [19] = assay: Antimicrobial activity against Enterococcus faecium assessed as inhibition of microbial growth at 45 uM after 24 hrs; assay type: functional, organism-based; outline: as §1
Pseudomonas aeruginosa [20] = assay: Bactericidal activity against Pseudomonas aeruginosa after 24 hrs; assay type: functional
Enterobacter cloacae [21] = assay: Antimicrobial activity against Enterobacter cloacae assessed as inhibition of microbial growth after 24 hrs; assay type: functional; outline: as §3
Pseudomonas aeruginosa [22] = assay: Antimicrobial activity against Pseudomonas aeruginosa assessed as inhibition of microbial growth after 24 hrs; assay type: functional; outline: as §3
Acinetobacter baumannii [23] = assay: Antimicrobial activity against Acinetobacter baumannii assessed as inhibition of microbial growth at 45 uM after 24 hrs; assay type: functional, organism-based; outline: as §1
Enterobacter cloacae [24] = assay: Antibiofilm activity against Enterobacter cloacae incubated for 24 hrs followed by biofilm resuspension in PBS and measured after 24 hrs; assay type: functional; outline: as §4
Acinetobacter baumannii [25] = assay: Bactericidal activity against Acinetobacter baumannii after 24 hrs; assay type: functional
Staphylococcus aureus [26] = assay: Antibiofilm activity against Staphylococcus aureus incubated for 24 hrs followed by biofilm resuspension in PBS and measured after 24 hrs; assay type: functional; outline: as §4
Enterococcus faecium [27] = assay: Bactericidal activity against Enterococcus faecium after 24 hrs; assay type: functional
Klebsiella pneumoniae [28] = assay: Bactericidal activity against Klebsiella pneumoniae after 24 hrs; assay type: functional
Staphylococcus aureus [29] = assay: Ratio of MIC for Staphylococcus aureus measured after 8 cycle passage to MIC for wild type Staphylococcus aureus; assay type: functional
Enterobacter cloacae [30] = assay: Induction of spontaneous mutation in Enterobacter cloacae at 2 to 10 MIC; assay type: functional, organism-based
Staphylococcus aureus [31] = assay: Bactericidal activity against methicillin-resistant Staphylococcus aureus at MIC measured after drug wash out after 120 mins by time kill assay; assay type: functional
Outline: (§5)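 MRSA from stationary phase was regrown 3 h in TSB and seeded at OD600 0.5. […] After 120 min, cells were centrifuged and washed, serially diluted and plated for CFU. Percent recovery is relative to no-drug controls.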

Staphylococcus aureus [32] = assay: Induction of spontaneous mutation in Staphylococcus aureus at 2 to 10 MIC; assay type: functional, organism-based
Acinetobacter baumannii [33] = assay: Ratio of MIC for Acinetobacter baumannii measured after 8 cycle passage to MIC for wild type Acinetobacter baumannii; assay type: functional
A549 = assay: Cytotoxicity against human A549 cells after 48 hrs by MTT assay; assay type: cell-based; conditions: A549, 48 h; outline: as §2
Staphylococcus aureus [34] = assay: Bactericidal activity against methicillin-resistant Staphylococcus aureus assessed as cell survival recovery at MIC measured after drug wash out after 120 mins by time kill assay; assay type: functional; outline: as §5
Acinetobacter baumannii [35] = assay: Antimicrobial activity against Acinetobacter baumannii assessed as inhibition of microbial growth after 24 hrs; assay type: functional; outline: as §3
Pseudomonas aeruginosa [36] = assay: Antimicrobial activity against Pseudomonas aeruginosa assessed as inhibition of microbial growth at 45 uM after 24 hrs; assay type: functional, organism-based; outline: as §1
Enterobacter cloacae [37] = assay: Ratio of MIC for Enterobacter cloacae measured after 8 cycle passage to MIC for wild type Enterobacter cloacae; assay type: functional
[38] = Selectivity index, ratio of IC50 for human A549 cells to MIC for Klebsiella pneumoniae
[39] = Induction of hemolysis in human RBC at 10 uM incubated for 15 mins; assay type: cell-based, Erythrocyte; conditions: red blood cells, read-out: Activity
Outline: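 Human RBCs from whole blood, resuspended 20% v/v in HA buffer (NaCl, CaCl2), compound 10 μM, 15 min at 37°C. Centrifuged 5,500 g for 1 min, supernatant OD543 read. Percent hemolysis against DMF vehicle (0%) and 1.0% Triton X-100 (100%); triplicate.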

[40] = Cytotoxicity against human A549 cells assessed as cell viability recovery at 225 uM after 48 hrs by MTT assay; assay type: cell-based; conditions: read-out: Activity; outline: as §2
[41] = Selectivity index, ratio of IC50 for human A549 cells to MIC for Enterococcus faecium
Acinetobacter baumannii [42] = assay: Antibiofilm activity against Acinetobacter baumannii incubated for 24 hrs followed by biofilm resuspension in PBS and measured after 24 hrs; assay type: functional; outline: as §4
Klebsiella pneumoniae [43] = assay: Antimicrobial activity against Klebsiella pneumoniae assessed as inhibition of microbial growth after 24 hrs; assay type: functional; outline: as §3
Klebsiella pneumoniae [44] = assay: Ratio of MIC for Klebsiella pneumoniae measured after 8 cycle passage to MIC for wild type Klebsiella pneumoniae; assay type: functional
Pseudomonas aeruginosa [45] = assay: Induction of spontaneous mutation in Pseudomonas aeruginosa at 2 to 10 MIC; assay type: functional, organism-based; conditions: 2 to 10 x MIC
Enterobacter cloacae [46] = assay: Antimicrobial activity against Enterobacter cloacae assessed as inhibition of microbial growth at 45 uM after 24 hrs; assay type: functional, organism-based; outline: as §1
[47] = Selectivity index, ratio of IC50 for human A549 cells to MIC for Pseudomonas aeruginosa

## COC(=O)[C@H]1[C@H]2C[C@@H]3c4[nH]c5cc(OC)ccc5c4CCN3C[C@H]2C[C@@H](OC(=O)c2cc(OC)c(OC)c(OC)c2)[C@@H]1OC
Pseudomonas aeruginosa [1]
  growth inhibition (GI): inactive

## CCCC[C@H]1CN(CCCC[C@H]2CNC(=N)N2CCc2cccc(C(F)(F)F)c2)C(=N)N1CCCCC1CCCCC1
[2]
  Selectivity Index: 82
[3]
  Selectivity Index: 82
[4]
  viability at 48 h: > 65%
Enterococcus faecium [5]
  MIC: 1.5 µM
[6]
  Selectivity Index: 82
Klebsiella pneumoniae [7]
  growth inhibition (GI): Active
Pseudomonas aeruginosa [8]
  MBEC50: 31 µM
Klebsiella pneumoniae [9]
  MBEC50: 4.7 µM
Enterobacter cloacae [10]
  MBC90: 4.1 µM (≈ 2.42 µg/mL)
Enterococcus faecium [11]
  Activity: inactive
Staphylococcus aureus [12]
  growth inhibition (GI): Active
Enterococcus faecium [13]
  MBEC50: 29 µM
Klebsiella pneumoniae [14]
  Activity: inactive
Staphylococcus aureus [15]
  Activity: Active
Staphylococcus aureus [16]
  MIC: 1.5 µM
Staphylococcus aureus [17]
  Activity: inactive
Acinetobacter baumannii [18]
  Activity: inactive
Enterococcus faecium [19]
  growth inhibition (GI): Active
Pseudomonas aeruginosa [20]
  MBC90: 2.3 µM (≈ 1.36 µg/mL)
Enterobacter cloacae [21]
  MIC: 1.5 µM
Pseudomonas aeruginosa [22]
  MIC: 1.5 µM
Acinetobacter baumannii [23]
  growth inhibition (GI): Active
Enterobacter cloacae [24]
  MBEC50: 13 µM
Acinetobacter baumannii [25]
  MBC90: 2.8 µM (≈ 1.65 µg/mL)
Staphylococcus aureus [26]
  MBEC50: 2.2 µM
Enterococcus faecium [27]
  MBC90: 1.7 µM (≈ 1 µg/mL)
Klebsiella pneumoniae [28]
  MBC90: 4 µM (≈ 2.36 µg/mL)
Staphylococcus aureus [29]
  Ratio: 2
Enterobacter cloacae [30]
  Activity: inactive
Staphylococcus aureus [31]
  fold change (FC): 2.5
Staphylococcus aureus [32]
  Activity: inactive
Acinetobacter baumannii [33]
  Ratio: <=8
A549
  IC50: 125 µM
Staphylococcus aureus [34]
  Survival: 0.2%
Acinetobacter baumannii [35]
  MIC: 1.5 µM
Pseudomonas aeruginosa [36]
  growth inhibition (GI): Active
Enterobacter cloacae [37]
  Ratio: <=8
[38]
  Selectivity Index: 82
[39]
  hemolysis at 0.25 h, 10 µM: 0.34%
[40]
  viability at 48 h, 225 µM: > 50%
[41]
  Selectivity Index: 82
Acinetobacter baumannii [42]
  MBEC50: 16 µM
Klebsiella pneumoniae [43]
  MIC: 1.5 µM
Klebsiella pneumoniae [44]
  Ratio: <=8
Pseudomonas aeruginosa [45]
  Activity: inactive
Enterobacter cloacae [46]
  growth inhibition (GI): Active
[47]
  Selectivity Index: 82

## N=C1NC[C@H](CCCCN2C[C@H](CC3CCCCC3)N(CCCCC3CCCCC3)C2=N)N1CCC12CC3CC(CC(C3)C1)C2
Klebsiella pneumoniae [7]
  growth inhibition (GI): Active
Staphylococcus aureus [12]
  growth inhibition (GI): Active
Enterococcus faecium [19]
  growth inhibition (GI): Active
Acinetobacter baumannii [23]
  growth inhibition (GI): Active
Pseudomonas aeruginosa [36]
  growth inhibition (GI): Active
Enterobacter cloacae [46]
  growth inhibition (GI): Active

## N=C1NC[C@H](CCCCN2C[C@H](CC3CCCCC3)N(CCCCC3CCCCC3)C2=N)N1CCCCC1CCCCC1
Klebsiella pneumoniae [7]
  growth inhibition (GI): Active
Staphylococcus aureus [12]
  growth inhibition (GI): Active
Enterococcus faecium [19]
  growth inhibition (GI): Active
Acinetobacter baumannii [23]
  growth inhibition (GI): Active
Pseudomonas aeruginosa [36]
  growth inhibition (GI): Active
Enterobacter cloacae [46]
  growth inhibition (GI): Active

## CN[C@H](CC(C)C)C(=O)N[C@H]1C(=O)N[C@@H](CC(N)=O)C(=O)N[C@H]2C(=O)N[C@H]3C(=O)N[C@H](C(=O)N[C@H](C(=O)O)c4cc(O)cc(O)c4-c4cc3ccc4O)[C@H](O)c3ccc(c(Cl)c3)Oc3cc2cc(c3O[C@@H]2O[C@H](CO)[C@@H](O)[C@H](O)[C@H]2O[C@H]2C[C@](C)(N)[C@H](O)[C@H](C)O2)Oc2ccc(cc2Cl)[C@H]1O [VANCOMYCIN]
Staphylococcus aureus [29]
  Ratio: 128
Acinetobacter baumannii [33]
  Ratio: <=128
Enterobacter cloacae [37]
  Ratio: <=128
Klebsiella pneumoniae [44]
  Ratio: <=128

## CCCCCCCN1C(=N)N(CCCC[C@H]2CNC(=N)N2CCCCC2CCCCC2)C[C@@H]1CCCC
Klebsiella pneumoniae [7]
  growth inhibition (GI): Active
Staphylococcus aureus [12]
  growth inhibition (GI): Active
Enterococcus faecium [19]
  growth inhibition (GI): Active
Acinetobacter baumannii [23]
  growth inhibition (GI): Active
Pseudomonas aeruginosa [36]
  growth inhibition (GI): Active
Enterobacter cloacae [46]
  growth inhibition (GI): Active
